{"data": "Experimental data pooled from the literature"}
{"Structure (SMILES)": "C=CCCCCCCCCC(=O)C(F)(F)P(=O)(O)O", "target or system": "Enterococcus faecalis", "assay": "microbial growth", "system": "ATCC33186", "endpoint": "MIC", "result": "> 200 µg/mL"}
{"Structure (SMILES)": "Cc1cccc(CSc2nccc(OCCOc3cc(=O)oc4ccccc34)n2)c1", "target or system": "Human coronavirus 229E", "assay": "cytopathic effect", "system": "A549", "setting": "25 µM", "endpoint": "inhibition", "result": "58.1%"}
{"Structure (SMILES)": "CCCCCCCC/C=C\\CCCCCCCCNC(=O)CP(=O)(O)O", "target or system": "Enterococcus faecalis", "assay": "microbial growth", "system": "ATCC33186", "endpoint": "MIC", "result": "50 µg/mL"}
{"Structure (SMILES)": "CC[C@H](C)C[C@H](C)CCCCCCCCC(=O)N[C@H]1C[C@@H](O)[C@@H](NCCN)NC(=O)[C@@H]2[C@@H](O)CCN2C(=O)[C@H]([C@H](O)CCN)NC(=O)[C@H]([C@H](O)[C@@H](O)c2ccc(O)cc2)NC(=O)[C@@H]2C[C@@H](O)CN2C(=O)[C@H]([C@@H](C)O)NC1=O", "target or system": "Aspergillus fumigatus", "assay": "microbial growth, broth dilution", "system": "MF5668", "endpoint": "MIC50", "result": "0.016 µg/mL"}
{"Structure (SMILES)": "COc1ccc(N2CCN(C(=O)/C=C/c3ccc4c(c3)C=CC(C)(C)O4)CC2)cc1", "target or system": "rat Primary cortical neuron", "assay": "cell growth or viability, MTT", "setting": "1 µM, 12 h", "endpoint": "viability", "result": "75%"}
{"Structure (SMILES)": "COc1cc2c(cc1O)CCN[C@]21CS[C@@H]2c3c(OC(C)=O)c(C)c4c(c3[C@H](COC1=O)N1[C@@H]2[C@H]2c3c(cc(C)c(OC)c3O)C[C@@H]([C@@H]1C#N)N2C)OCO4", "target or system": "Human coronavirus 229E", "assay": "viral replication", "system": "Calu-3", "endpoint": "IC50", "result": "0.253 µM"}
{"Structure (SMILES)": "CCCC(=O)CP(=O)(O)O", "target or system": "Enterococcus faecalis", "assay": "microbial growth", "system": "ATCC33186", "endpoint": "MIC", "result": "> 200 µg/mL"}
{"Structure (SMILES)": "Nc1ncnc2c([C@@H]3N[C@H](CO)[C@@H](O)[C@H]3O)c[nH]c12", "target or system": "Japanese encephalitis virus", "assay": "viral replication, inhibitor", "system": "Vero 76", "setting": "9.5 µM", "endpoint": "inhibition", "result": "9.8%"}
{"Structure (SMILES)": "COc1c(C)c2c(c(O)c1C/C=C(\\C)CCC(=O)O)C(=O)OC2", "target or system": "Human coronavirus 229E", "assay": "viral replication", "system": "Calu-3", "endpoint": "IC50", "result": "2.11 µM"}
{"Structure (SMILES)": "O=C(CCCCCCCCCCOc1ccccc1)CP(=O)(O)O", "target or system": "Enterococcus faecalis", "assay": "microbial growth", "system": "ATCC33186", "endpoint": "MIC", "result": "50 µg/mL"}
{"Structure (SMILES)": "CCOC(=O)C1=C[C@@H](OC(CC)CC)[C@H](NC(C)=O)[C@@H](N)C1", "target or system": "Human coronavirus 229E", "assay": "cytopathic effect", "system": "A549", "setting": "50 µM", "endpoint": "inhibition", "result": "72.8%"}
{"Structure (SMILES)": "COc1ccc(NC(=O)/C=C/c2ccc3c(c2)C=CC(C)(C)O3)cc1", "target or system": "rat Primary cortical neuron", "assay": "cell growth or viability, MTT", "setting": "1 µM, 12 h", "endpoint": "viability", "result": "87%"}
{"Structure (SMILES)": "O=c1cc(OCCCOc2ccnc(SCc3ccc(F)cc3)n2)c2cc(F)ccc2o1", "target or system": "Human coronavirus 229E", "assay": "cytopathic effect", "system": "A549", "setting": "6.25 µM", "endpoint": "inhibition", "result": "34.9%"}
{"Structure (SMILES)": "COc1ccccc1NC(=O)/C=C/c1ccc2c(c1)C=CC(C)(C)O2", "target or system": "rat Primary cortical neuron", "assay": "cell growth or viability, MTT", "setting": "1 µM, 12 h", "endpoint": "viability", "result": "83%"}
{"Structure (SMILES)": "O=C(CCCCC1CCCCC1)NP(=O)(O)O", "target or system": "Enterococcus faecalis", "assay": "microbial growth", "system": "ATCC33186", "endpoint": "MIC", "result": "> 200 µg/mL"}
{"Structure (SMILES)": "NC(=O)c1ncn([C@@H]2O[C@H](CO)[C@@H](O)[C@H]2O)n1", "target or system": "Human coronavirus 229E", "assay": "viral replication", "system": "Huh7.5", "endpoint": "IC50", "result": "25.1 µM"}
{"Structure (SMILES)": "CCC(CC)COC(=O)[C@H](C)N[P@](=O)(OC[C@H]1O[C@@](C#N)(c2ccc3c(N)ncnn23)[C@H](O)[C@@H]1O)Oc1ccccc1", "target or system": "Human coronavirus 229E", "assay": "viral replication", "system": "Calu-3", "endpoint": "IC50", "result": "0.11 µM"}
{"Structure (SMILES)": "O=C(Cc1ccc2ccccc2c1)N[C@@H](Cc1ccccc1)C(=O)N[C@H](Cc1ccccc1)C(=O)N[C@@H](Cc1ccc(OP(=O)(O)O)cc1)C(=O)O", "target or system": "HeLa", "assay": "cell growth or viability, MTT", "setting": "48 h", "endpoint": "IC50", "result": "> 500 µM"}
